Test [1] is filed under the species Homo sapiens. In words: Selectivity index, ratio of Kd for BRD2 bromodomain 1 (74 to 194 residues) (unknown origin to Kd for BRD2 bromodomain 2 (348 to 455 residues) (unknown origin).
Test [2] has as its target T1, Bromodomain-containing protein 2 (Homo sapiens, UniProt P25440). In words: Binding affinity to His-tagged BRD2 bromodomain 1 (unknown origin) by SPR assay. In kind it is single protein. The essentials: (§1)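 SPR at 15 °C: poly-His BRD2 bromodomain constructs capture-coupled (Ni2+/NTA plus EDC/NHS amine coupling) to ~450–530 RU, with a reference channel. Compounds run as 3-fold series from 2 μM, in duplicate, at 150 μL/min.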
Target sequence in this assay (P25440 whole entry): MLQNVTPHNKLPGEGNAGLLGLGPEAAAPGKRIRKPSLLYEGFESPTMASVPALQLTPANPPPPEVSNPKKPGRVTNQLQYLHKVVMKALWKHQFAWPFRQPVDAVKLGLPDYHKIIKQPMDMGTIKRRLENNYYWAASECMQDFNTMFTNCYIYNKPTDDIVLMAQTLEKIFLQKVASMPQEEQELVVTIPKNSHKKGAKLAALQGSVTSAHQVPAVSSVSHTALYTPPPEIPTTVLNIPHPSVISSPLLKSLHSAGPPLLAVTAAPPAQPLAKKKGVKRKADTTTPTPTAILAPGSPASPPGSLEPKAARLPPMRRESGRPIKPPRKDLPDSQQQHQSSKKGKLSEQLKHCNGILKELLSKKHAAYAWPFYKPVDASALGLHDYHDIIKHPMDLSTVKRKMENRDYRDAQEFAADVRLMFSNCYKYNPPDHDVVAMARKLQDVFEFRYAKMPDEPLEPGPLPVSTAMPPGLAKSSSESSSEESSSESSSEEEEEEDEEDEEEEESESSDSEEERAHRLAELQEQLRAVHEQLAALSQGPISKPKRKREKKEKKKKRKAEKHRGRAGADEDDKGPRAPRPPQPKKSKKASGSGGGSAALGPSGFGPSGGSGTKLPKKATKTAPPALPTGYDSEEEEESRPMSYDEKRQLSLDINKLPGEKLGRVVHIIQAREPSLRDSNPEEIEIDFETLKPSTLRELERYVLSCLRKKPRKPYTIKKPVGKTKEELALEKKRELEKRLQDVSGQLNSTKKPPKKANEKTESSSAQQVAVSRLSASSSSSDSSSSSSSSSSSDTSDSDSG

Test [3] concerns the target T1, Bromodomain-containing protein 2. Nature of the test: Binding affinity to His-tagged BRD2 bromodomain 2 (unknown origin) by SPR assay. The essentials: as §1
Target sequence in this assay (P25440 whole entry): as above
For orientation: Surface plasmon resonance follows binding to a sensor surface in real time, without labels.

The target is the same in test [4]. Nature of the test: Inhibition of recombinant human BRD2 bromodomain 1 (49 to 170 residues) using biotin labeled peptide substrate preincubated for 15 mins followed by substrate addition measured after 1 hr by TR-FRET assay. In kind it is single protein.
Target sequence in this assay (P25440 whole entry): as above
For test [5], the species on record is Homo sapiens. Nature of the test: Selectivity index, ratio of Kd for His-tagged BRD2 bromodomain 1 (unknown origin) to Kd for His-tagged BRD2 bromodomain 2 (unknown origin). The essentials: as §1
Test [6] deals with T1, Bromodomain-containing protein 2.
Target sequence in this assay (P25440 whole entry): as above
Test [7] in a line: Cytotoxicity against human HD-MB03 cells assessed as reduction in cell viability after 5 days by CellTiter-Glo assay. The note with it: HD-MB03, 120 h. A general note: In ATP-based viability assays light output follows the ATP content of the culture.
A further test relates to LOUCY. In words: Cytotoxicity against human Loucy cells assessed as reduction in cell viability after 5 days by CellTiter-Glo assay. The following applies: 120 h.
A further test concerns HepG2. In words: Cytotoxicity against human HepG2 cells assessed as reduction in cell viability after 3 days by CellTiter-Glo assay. In kind it is cell-based.
Test [8] can be described thus: Cytotoxicity against human NALM16 cells assessed as reduction in cell viability after 5 days by CellTiter-Glo assay. The following applies: NALM16, 120 h.
The test system of another test is BJ. In words: Cytotoxicity against human BJ cells assessed as reduction in cell viability after 3 days by CellTiter-Glo assay. In kind it is cell-based.
For the next test, the system named is HEK293. In words: Cytotoxicity against HEK293 cells assessed as reduction in cell viability after 3 days by CellTiter-Glo assay. In kind it is cell-based, Homo sapiens.
Test [9] has as its target T1, Bromodomain-containing protein 2. In words: Binding affinity to BRD2 bromodomain 1 (74 to 194 residues) (unknown origin) by ITC. Background: Isothermal titration calorimetry measures the heat released or taken up as one component is titrated into another.
Target sequence in this assay (P25440 whole entry): as above
The target is the same in test [10]. Nature of the test: Inhibition of BRD2 in human HD-MB03 cells assessed as reduction in c-Myc protein expression after 72 hrs by Hoechst 33342 staining based immunofluorescence assay. In kind it is cell-based. The essentials:
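HD-MB03 cells (3000/well, supplemented neurobasal medium) treated 24 h after plating with compound at 2 nM–40 μM final for 72 h. Imaged at 10x; nuclear masks from Hoechst used to quantify MYC per nucleus.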
Target sequence in this assay (P25440 whole entry, looked up): as the sequence (P25440 whole entry) above

In the case of `CC(=O)N1c2ccc(-c3ccoc3)cc2[C@H](NC(=O)OC(C)C)C[C@@H]1C`, the Selectivity Index in the test filed under Homo sapiens [1] amounted to 0.5; in the test listed under Homo sapiens [5] it was 1.7. The Kd in test [2] was found to be 245 nM; in [3], 148 nM. Besides, the IC50 worked out at 5800 nM in test [4] and 1910 nM in test [6].
Take `CC(=O)N1c2ccc(-c3ccc(C(=O)O)cc3)cc2[C@H](Nc2ccc(Cl)cc2)C[C@@H]1C`: the EC50 was 200 nM in [7]; 700 nM in the test with LOUCY; “Non-Toxic” in the test with HepG2; 310 nM in test [8]; “Non-Toxic” with BJ. Also, the IC50 in test [4] was 720 nM; in test [6], 30 nM.
Take `CCNC(=O)C[C@@H]1N=C(c2ccc(Cl)cc2)c2cc(OC)ccc2-n2c(C)nnc21` [MOLIBRESIB]: the EC50 result in the test on HepG2, in the test with HEK293 and with BJ was “Non-Toxic” throughout.
Take `CC(=O)N1c2ccc(-c3cccs3)cc2[C@H](NC(=O)OC(C)C)C[C@@H]1C`: the Selectivity Index in the test filed under Homo sapiens [1] was 2.9; in the test filed under Homo sapiens [5] it was 1.1. The Kd in test [2] came to 66 nM; in test [9] it was 61.3 nM. Moreover, the IC50 in test [4] was determined as 1770 nM; in test [6] it was 830 nM.
Turning to `CC(=O)N1c2ccc(-c3ccsc3)cc2[C@H](NC(=O)OC(C)C)C[C@@H]1C`, the Selectivity Index worked out at 4.2 in the test listed under Homo sapiens [1] and 1.5 in the test filed under Homo sapiens [5]. Besides, the Kd in test [2] is 105 nM; in [9], 71.7 nM. For the same molecule, the IC50 in test [4] was found to be 5210 nM; in test [6], 1080 nM.
As to `CC(=O)N1c2ccc(-c3ccco3)cc2[C@H](NC(=O)OC(C)C)C[C@@H]1C`, the EC50 entry in the test with HepG2, with HEK293 and with BJ was “Non-Toxic” each time. Further, in [10], the inhibition result is “Dose-dependent effect”.
`CC(=O)N1c2ccc(-c3ccc[nH]3)cc2[C@H](NC(=O)OC(C)C)C[C@@H]1C`: the Selectivity Index in the test listed under Homo sapiens [1] stood at 3.7; in the test filed under Homo sapiens [5] it was 1.3. Besides, the Kd in test [2] was 99 nM; in [3] it was 74 nM. Also, the IC50 in test [4] and in [6] was 1400 nM in each case.
For `COc1cc(OC)c2c(=O)[nH]c(-c3cc(C)c(OCCO)c(C)c3)nc2c1` [APABETALONE], the EC50 entry in the test with HepG2, in the test on HEK293 and in the test on BJ was “Non-Toxic” each time.
Take `CC(=O)N1c2ccc(-c3cc[nH]c3)cc2[C@H](NC(=O)OC(C)C)C[C@@H]1C`: the figures for the Selectivity Index in the test filed under Homo sapiens [1] and in the test filed under Homo sapiens [5] were 4.6 and 1.4, respectively. In addition, the results for the dissociation constant (Kd) in test [2] and in [3] were 104 nM and 77 nM, respectively. Further, the IC50 was determined as 2480 nM in test [4] and 410 nM in test [6].
In the case of `Cc1sc2c(c1C)C(c1ccc(Cl)cc1)=N[C@@H](CC(=O)OC(C)(C)C)c1nnc(C)n1-2`, the EC50 entry with HepG2, in the test with HEK293 and in the test on BJ was “Non-Toxic” each time.

A word on the Kd: it is a measure of binding affinity in units of concentration. Read a high Kd as a looser complex. One may read the IC50 as the midpoint of a concentration-inhibition curve. The term EC50 denotes the concentration at which the effect is half-maximal.

(Values after ChEMBL document CHEMBL4177706, “Exploiting a water network to achieve enthalpy-driven, bromodomain-selective BET inhibitors” (Bioorg Med Chem, 2018).)
